Source: ChEMBL document CHEMBL1153139, “CD4 mimics targeting the mechanism of HIV entry” (Bioorg Med Chem Lett, 2010)
Calls of active or inactive are those of the source. The calls are words filed in the database; no cut-off is given here.

What was measured:
[1] = test system: Human immunodeficiency virus 1; assay: Antiviral activity against HIV1 3B laboratory isolate assessed as inhibition of virus-induced cytopathogenicity by MTT assay; format: functional, organism-based; settings: Human immunodeficiency virus 1, 3B
Method in brief: (§1)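 Infection of PM1/CCR5 cells; tropism/subtype of each strain: IIIB X4 Sub B, 89.6 dual Sub B, KYAG and fTOI R5 Sub B (primary isolates). Viability read by MTT. […] Means of at least three experiments; tested up to 100 uM.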

[2] = test system: Human immunodeficiency virus 1; assay: Antiviral activity against HIV1 89.6 laboratory isolate assessed as inhibition of virus-induced cytopathogenicity by MTT assay; format: functional, organism-based; settings: Human immunodeficiency virus 1, isolate 89.6; method in brief: as §1
[3] = test system: Human immunodeficiency virus 1; assay: Antiviral activity against HIV1 fTOI primary isolate assessed as inhibition of virus-induced cytopathogenicity by MTT assay; format: functional, organism-based; settings: Human immunodeficiency virus 1, fTOI; method in brief: as §1
[4] = test system: Human immunodeficiency virus 1; assay: Antiviral activity against HIV1 KYAG primary isolate assessed as inhibition of virus-induced cytopathogenicity by MTT assay; format: functional, organism-based; settings: Human immunodeficiency virus 1, KYAG; method in brief: as §1
[5] = test system: PM1; assay: Inhibition of gp120 binding to CD4 in HIV1 JR-FL infected human PM1 cells assessed as binding of anti-envelope CD4-induced monoclonal antibody 4C11 to envelope expressing cell surface at 100 uM pretreated 15 mins before 4C11 addition by FACS analysis; format: cell-based; settings: Human immunodeficiency virus 1
Method in brief: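 PM1 cells chronically infected with JR-FL (R5, Sub B) preincubated 15 min with compound at 100 uM (sCD4 11 nM as reference), then anti-HIV-1 mAb 4C11 at 4 °C for 15 min. After PBS wash, stained with FITC goat anti-human IgG; flow cytometry on gated PM1 cells, anti-CD19 control antibody; read as 4C11 mean fluorescence intensity. Minimum two independent experiments.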

[6] = Inhibition of HIV1 gp120 binding to CD4; design: species or system Human immunodeficiency virus 1
[7] = Cytotoxicity against mock-infected CCR5 expressing human PM1 cells by MTT assay; format: cell-based

Compound	IC50 [1]	IC50 [2]	IC50 [3]	IC50 [4]	Activity [5]	Kd [6]	CC50 [7]
Cc1ccc(NC(=O)C(=O)NC2CC(C)(C)NC(C)(C)C2)cc1	23 µM	41 µM	16 µM	51 µM	Active		
CC1(C)CC(NC(=O)C(=O)Nc2ccc(Br)cc2)CC(C)(C)N1	4 µM	9 µM				2.2 µM	150 µM
CC1(C)CC(NC(=O)C(=O)Nc2ccc(C(F)(F)F)cc2)CC(C)(C)N1		27 µM					72 µM
CC1(C)CC(NC(=O)C(=O)Nc2ccc(F)cc2)CC(C)(C)N1	61 µM	81 µM		> 100 µM			320 µM
CC1(C)CC(NC(=O)C(=O)Nc2ccc(Cl)cc2)CC(C)(C)N1	8 µM	10 µM	5 µM	> 30 µM	Active		170 µM
CC1(C)CC(NC(=O)C(=O)Nc2ccc([N+](=O)[O-])cc2)CC(C)(C)N1		42 µM					230 µM
COc1ccc(NC(=O)C(=O)NC2CC(C)(C)NC(C)(C)C2)cc1	> 100 µM	> 100 µM		> 100 µM			340 µM
CC1(C)CC(NC(=O)C(=O)Nc2ccccc2)CC(C)(C)N1	> 100 µM	> 100 µM	81 µM	> 100 µM	inactive		350 µM
